Experimental data taken from ChEMBL document CHEMBL1131010, “Inhibition of human neutrophil elastase. 4. Design, synthesis, X-ray crystallographic analysis, and structure-activity relationships for a series of P2-modified, orally active peptidyl pentafluoroethyl ketones” (J Med Chem, 1998).

Columns and labels:
Format in all cases: functional, Cricetulus griseus
Cricetinae gen. sp. [1] = experiment: In vivo HNE inhibitory activity of lung hemorrhage in 6-8 hamsters; parameters: concentration or dose not given beside the values
How it was run: (§1)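 Hamsters dosed orally at 1, 1.5, 2 or 4 h before intratracheal instillation of HNE (25 µg). Animals were killed 1 h after HNE and lungs lavaged with saline. BAL hemoglobin was read spectrophotometrically at 536-546 nm. % inhibition of hemorrhage is relative to vehicle-treated animals, given as mean ± SEM of 6-8 hamsters, with p < 0.05 as significance.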

Cricetinae gen. sp. [2] = experiment: In vivo percent inhibition of lung hemorrhage in 6-8 hamsters administration of 25 mg/kg 2 hours before intratracheal instillation of HNE (25 ug); how it was run: as §1
Cricetinae gen. sp. [3] = experiment: In vivo percent inhibition of lung hemorrhage in 6-8 hamsters administration of 25 mg/kg 1 hour before intratracheal instillation of HNE (25 ug); how it was run: as §1
Cricetinae gen. sp. [4] = experiment: In vivo percent inhibition of lung hemorrhage in 6-8 hamsters administration of 25 mg/kg 4 hr before intratracheal instillation of HNE (25 ug); how it was run: as §1
Cricetinae gen. sp. [5] = experiment: In vivo percent inhibition of lung hemorrhage in 6-8 hamsters administration of 25 mg/kg 2 hr before intratracheal instillation of HNE (25 ug); how it was run: as §1
Cricetinae gen. sp. [6] = experiment: In vivo percent inhibition of lung hemorrhage in 6-8 hamsters after administration of 25 mg/kg 1 hr before intratracheal instillation of HNE (25 ug); how it was run: as §1
Cricetinae gen. sp. [7] = experiment: In vivo percent inhibition of lung hemorrhage in 6-8 hamsters administration of 25 mg/kg 1 hr before intratracheal instillation of HNE (25 ug); how it was run: as §1

Row | SMILES | Inhibition (Cricetinae gen. sp. [1]) [%] | further results
1 | CC(C)C(NC(=O)C1CC(O)CN1C(=O)[C@@H](NC(=O)c1ccc(C(=O)N2CCOCC2)cc1)C(C)C)C(=O)C(F)(F)C(F)(F)F (stereo not given in full) | 0 | 
2 | CC(C)C(NC(=O)[C@@H]1CCCN1C(=O)[C@@H](NC(=O)c1ccc(C(=O)N2CCOCC2)cc1)C(C)C)C(=O)C(F)(F)C(F)(F)F (stereo not given in full) | 74 | 
3 | CC(C)C(NC(=O)[C@@H]1CSCN1C(=O)[C@@H](NC(=O)c1ccc(C(=O)N2CCOCC2)cc1)C(C)C)C(=O)C(F)(F)C(F)(F)F (stereo not given in full) | 0 | 
4 | CC(C)C(NC(=O)[C@@H]1CCCN1C(=O)[C@@H](NC(=O)c1ccc(C(=O)N2CCOCC2)cc1)C(C)C)C(=O)C(F)(F)C(F)(F)C(F)(F)F (stereo not given in full) | 47 | inhibition in vivo at 25 mg/kg (Cricetinae gen. sp. [2]): 25%; inhibition in vivo at 25 mg/kg (Cricetinae gen. sp. [3]): 30%
5 | CC(C)C(NC(=O)[C@H]1CC(OCc2ccccc2)CN1C(=O)[C@@H](NC(=O)c1ccc(C(=O)N2CCOCC2)cc1)C(C)C)C(=O)C(F)(F)C(F)(F)F (stereo not given in full) | 7 | 
6 | CC(=O)OC1CC(C(=O)NC(C(=O)C(F)(F)C(F)(F)F)C(C)C)N(C(=O)[C@@H](NC(=O)c2ccc(C(=O)N3CCOCC3)cc2)C(C)C)C1 (stereo not given in full) | 0 | inhibition in vivo at 25 mg/kg (Cricetinae gen. sp. [4]): 0%; inhibition in vivo at 25 mg/kg (Cricetinae gen. sp. [5]): 0%
7 | CC(C)C(NC(=O)[C@H]1CCN1C(=O)[C@@H](NC(=O)c1ccc(C(=O)N2CCOCC2)cc1)C(C)C)C(=O)C(F)(F)C(F)(F)F (stereo not given in full) | 79 | inhibition in vivo at 25 mg/kg (Cricetinae gen. sp. [6]): 57%
8 | CC(C)C(NC(=O)C1CCCCN1C(=O)[C@@H](NC(=O)c1ccc(C(=O)N2CCOCC2)cc1)C(C)C)C(=O)C(F)(F)C(F)(F)F (stereo not given in full) | 54 | inhibition in vivo at 25 mg/kg (Cricetinae gen. sp. [7]): 43%; inhibition in vivo at 25 mg/kg (Cricetinae gen. sp. [5]): 39%
